Experimental data published in ChEMBL document CHEMBL1156777, “Synthesis and antiprotozoal activity of cationic 1,4-diphenyl-1H-1,2,3-triazoles” (J Med Chem, 2010).
pIC50: −log10 of the molar value. Calls of active or inactive are those of the source. The calls are words filed in the database; no cut-off is given here.

Tests used:
Mus musculus [1] = experiment: Toxicity in NMRI mouse infected with Trypanosoma brucei rhodesiense STIB900 assessed as survival at 5 mg/kg, ip after administered for 4 consecutive days from day 3 postinfection measured after 7 to 30 days; type: organism-based; design: dose 5 mg/kg, route intraperitoneal; conditions: in vivo
In short: (§1)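 Female NMRI mice infected ip with 2 × 10⁴ STIB900 bloodstream forms. Groups of four dosed ip daily on days 3–6 postinfection; compounds in DMSO diluted with water to 10% final DMSO. Untreated infected controls. Tail-blood parasitaemia checked on days 7 and 10, twice weekly to day 30, then weekly to day 60. Relapse day recorded for mean relapse day; cure means parasite-free survival to day 60.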

[2] = system: Trypanosoma brucei rhodesiense; experiment: Antitrypanosomal activity against Trypanosoma brucei rhodesiense STIB900 infected in NMRI mouse assessed as mean parasitemia relaps day at 5 mg/kg, ip; type: functional; conditions: route intraperitoneal; in short: as §1
Plasmodium falciparum = experiment: Antiplasmodial activity against chloroquine-resistant Plasmodium falciparum K1 infected in human erythrocytes after 48 hrs assessed as [3H]hypoxanthine incorporation by liquid scintillation counting; type: functional, organism-based
Leishmania donovani = experiment: Antileishmanial activity against Leishmania donovani MHOM/SD/62/1S-CL2D; type: functional, organism-based
In short: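 Axenic amastigotes (MHOM/SD/62/1S-CL2_D) adapted from promastigotes and grown in amastigote medium at 37 °C. 6 × 10⁴ parasites per well were exposed to 2-fold serial dilutions for 72 h at 37 °C in humidified 5% CO₂. Growth was read with tetrazolium CellTiter reagent as absorbance at 490 nm. IC50 came from a four-parameter dose–response fit; duplicate determinations were averaged.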

[3] = system: Trypanosoma brucei rhodesiense; experiment: Antitrypanosomal activity against Trypanosoma brucei rhodesiense STIB900 after 70 hrs by alamar blue assay; type: functional, organism-based; conditions: STIB900, 70 h
[4] = Selectivity index, ratio of IC50 for rat L6 cells to IC50 for Trypanosoma brucei rhodesiense STIB900; type: toxicity, cell-based; conditions: read-out: Ratio IC50
In short: (§2)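 Each index is L6 IC50 divided by parasite IC50. L6 values are from the 70 h resazurin assay. T. b. rhodesiense STIB900 values are from the 70 h resazurin assay. P. falciparum K1 values are from erythrocytic-stage [³H]-hypoxanthine incorporation: 48 h drug exposure, then 24 h with label. L. donovani values are from the 72 h axenic amastigote CellTiter assay.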

[5] = Selectivity index, ratio of IC50 for rat L6 cells to IC50 for Plasmodium falciparum K1; type: toxicity, cell-based; conditions: read-out: Ratio IC50; in short: as §2
L6 = experiment: Cytotoxicity against rat L6 cells after 70 hrs by alamar blue assay; type: cell-based; conditions: L6, 70 h
In short: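 Cells were exposed to serial dilutions for 70 h at 37 °C, 5% CO₂, then given resazurin for 2–3 h. IC50 came from sigmoidal curves; two independent runs in duplicate. Top concentration was 90 μg/mL, converted to μM by molecular weight.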

[6] = Selectivity index, ratio of IC50 for rat L6 cells to IC50 for Leishmania donovani MHOM/SD/62/1S-CL2D; type: toxicity, cell-based; conditions: read-out: Ratio IC50; in short: as §2
Mus musculus [7] = experiment: Toxicity in NMRI mouse infected with Trypanosoma brucei rhodesiense STIB900 assessed as survival at 2 mg/kg, ip after administered for 4 consecutive days from day 3 postinfection measured after 7 to 30 days; type: organism-based; design: dose 2 mg/kg, route intraperitoneal; conditions: in vivo; in short: as §1
[8] = system: Trypanosoma brucei rhodesiense; experiment: Antitrypanosomal activity against Trypanosoma brucei rhodesiense STIB900 infected in NMRI mouse assessed as mean parasitemia relaps day at 1 mg/kg, ip; type: functional; conditions: route intraperitoneal; in short: as §1
Mus musculus [9] = experiment: Toxicity in NMRI mouse infected with Trypanosoma brucei rhodesiense STIB900 assessed as survival at 8 mg/kg, ip after administered for 4 consecutive days from day 3 postinfection measured after 7 to 30 days; type: organism-based; design: dose 8 mg/kg, route intraperitoneal; conditions: in vivo; in short: as §1
[10] = system: Trypanosoma brucei rhodesiense; experiment: Antitrypanosomal activity against Trypanosoma brucei rhodesiense STIB900 infected in NMRI mouse assessed as mean parasitemia relaps day at 10 mg/kg, ip; type: functional; conditions: route intraperitoneal
In short: (§3)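 Single-dose ip regimen at 10 mg/kg in female NMRI mice infected ip with 2 × 10⁴ STIB900 bloodstream forms, four mice per group. Dosing solution was DMSO diluted with water to 10% final DMSO. Tail-blood parasitaemia followed to day 60 postinfection, with relapse day recorded; untreated infected controls.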

Mus musculus [11] = experiment: Toxicity in NMRI mouse infected with Trypanosoma brucei rhodesiense STIB900 assessed as survival at 10 mg/kg, ip after administered 1 day postinfection measured after 7 to 30 days; type: organism-based; design: dose 10 mg/kg, route intraperitoneal; conditions: in vivo; in short: as §3
Mus musculus [12] = experiment: Toxicity in NMRI mouse infected with Trypanosoma brucei rhodesiense STIB900 assessed as survival at 1 mg/kg, ip after administered for 4 consecutive days from day 3 postinfection measured after 7 to 30 days; type: organism-based; design: dose 1 mg/kg, route intraperitoneal; conditions: in vivo; in short: as §1
Plasmodium berghei = experiment: Antiplasmodial activity against Plasmodium berghei infected in mice (Mus musculus) assessed as inhibition of parasitaemia at 30 mg/kg, subcutaneous for 4 days; type: functional, organism-based; design: dose 30 mg/kg
In short: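 P. berghei mouse model. Compound was given subcutaneously at 30 mg/kg daily for four days. The read-out was blood parasite count. For in vivo use, compounds were dissolved in DMSO and diluted with distilled water to 10% DMSO final.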

Row | SMILES | Activity (Mus musculus [1]) | Activity [2] | pIC50 (Plasmodium falciparum) | pIC50 (Leishmania donovani) | pIC50 [3] | selectivity ratio [4] | selectivity ratio [5] | pIC50 (L6) | selectivity ratio [6] | Activity (Mus musculus [7]) | Activity [8] | Activity (Mus musculus [9]) | Activity [10] | Activity (Mus musculus [11]) | Activity (Mus musculus [12]) | Activity (Plasmodium berghei)
1 | COc1ccc(C(=N)N)cc1-n1cc(-c2cccc(C(=N)N)c2)nn1.Cl.Cl | Toxic | 17 days | 7.55 | < 4.00 | 7.33 | > 4770 | > 8000 | < 3.65 |  |  |  |  |  |  |  | 
2 | Cl.Cl.N=C(N)c1ccc(-n2cc(-c3ccc(C(=N)N)cc3O)nn2)cc1 | Non-toxic |  | 8.70 | 5.37 | 7.80 | 3080 | 24600 | 4.31 | 11 |  |  |  |  |  |  | 
3 | COc1cc(C(=N)N)ccc1-n1cc(-c2ccc(C(=N)N)cc2)nn1.Cl.Cl | Toxic | 34 days | 8.05 | < 4.40 | 7.42 | > 4820 | > 20300 | < 3.74 |  |  |  |  |  |  |  | 
4 | Nc1nc(N)nc(Nc2ccc([As]3SCC(CO)S3)cc2)n1 (configuration not stated) [MELARSOPROL] |  |  |  |  |  |  |  |  |  | Non-toxic | 20 days | Non-toxic |  |  |  | 
5 | Cl.Cl.N=C(N)c1ccc(-n2cc(-c3cc(C(=N)N)ccc3O)nn2)cc1 | Non-toxic |  | 7.66 | < 4.30 | 8.22 | > 36500 | > 9960 | < 3.66 |  |  |  |  |  |  |  | 
6 | Cl.Cl.N=C(N)c1cccc(-c2cn(-c3ccc(C(=N)N)cc3O)nn2)c1 | Toxic | 14 days |  | < 4.00 | 6.76 | > 1190 | > 1190 | < 3.68 |  |  |  |  |  |  |  | 
7 | Cl.Cl.N=C(N)c1cccc(-c2cn(-c3cccc(C(=N)N)c3)nn2)c1 | Toxic | 10 days | 7.68 | 4.32 | 7.08 | 2640 | 10400 | 3.66 | 5 |  |  |  |  |  |  | 
8 | CC(C)NC(=N)c1ccc(-n2cc(-c3cc(C(=N)NC(C)C)ccc3O)nn2)cc1.Cl | Toxic | 28.75 days | 7.55 | < 4.00 | 6.94 | > 1540 | > 6390 | < 3.75 |  |  |  |  |  |  |  | 
9 | COc1cc(C(=N)N)ccc1-n1cc(-c2cccc(C(=N)N)c2)nn1.Cl.Cl | Toxic | 13 days | 7.60 | 4.48 | 7.96 | > 17500 | > 7680 | < 3.72 | > 6 |  |  |  |  |  |  | 
10 | COc1cc(C(=N)N)ccc1-c1cn(-c2cccc(C(=N)N)c2)nn1.Cl.Cl | Non-toxic |  | 8.15 | 4.96 | 8.30 | 32800 | 23400 | 3.79 | 15 |  | 9.5 days |  | 23.5 days | Toxic | Toxic | 
11 | Cl.Cl.c1cc(-c2cn(-c3ccc(C4=NCCN4)cc3)nn2)ccc1C1=NCCN1 | Toxic | 8 days | 8.70 | < 4.00 | 7.28 | 1910 | 50500 | 4.00 |  |  |  |  |  |  |  | 
12 | Cl.Cl.N=C(N)c1ccc(-c2cn(-c3cccc(C(=N)N)c3)nn2)cc1 |  | 18 days | 8.40 | 4.77 | 8.22 | 14300 | 21500 | 4.07 | 5 |  |  |  |  |  |  | 
13 | Cl.Cl.N=C(N)c1ccc(-n2cc(-c3cccc(C(=N)N)c3)nn2)cc1 |  | 17.33 days | 8.52 | 4.92 | 8.10 | 1080 | 2870 | 5.07 | < 1 |  |  |  |  |  |  | 
14 | COc1ccc(C(=N)N)cc1-n1cc(-c2ccc(C(=N)N)cc2)nn1.Cl.Cl |  | 23 days | 7.77 | 4.51 | 7.80 | > 12600 | > 11800 | < 3.70 | > 6 |  |  |  |  |  |  | 
15 | CC(C)NC(=N)c1ccc(-c2cn(-c3ccc(C(=N)NC(C)C)cc3)nn2)cc1.Cl.Cl |  | 8 days | 8.30 | 4.60 | 6.70 | > 910 | > 36600 | < 3.74 | > 7 |  |  |  |  |  |  | 
16 | Cl.Cl.Oc1ccc(C2=NCCN2)cc1-c1cn(-c2ccc(C3=NCCN3)cc2)nn1 | Toxic | 10.75 days | 8.05 | 4.37 | 7.37 | > 4420 | > 21100 | < 3.72 | > 4 |  |  |  |  |  |  | 
17 | CC(C)NC(=N)c1ccc(-n2cc(-c3ccc(C(=N)NC(C)C)cc3O)nn2)cc1.Cl.Cl | Non-toxic |  | 8.15 | < 4.30 | 7.43 | > 4860 | > 25700 | < 3.74 |  |  |  |  |  |  |  | 
18 | COc1cc(C(=N)N)ccc1-c1cn(-c2ccc(C(=N)N)cc2)nn1.Cl.Cl |  | 60 days | 8.70 | 4.89 | 7.51 | 1920 | 29700 | 4.23 | 5 |  |  |  |  |  |  | 
19 | Cl.Cl.N=C(N)c1cccc(-n2cc(-c3cc(C(=N)N)ccc3O)nn2)c1 | Toxic | 14.75 days | 7.44 | 4.70 | 6.76 | > 782 | > 3780 | < 3.87 | > 7 |  |  |  |  |  |  | 
20 | Cl.Cl.Oc1cc(C2=NCCN2)ccc1-c1cn(-c2ccc(C3=NCCN3)cc2)nn1 | Toxic | 10 days | 9.22 | 4.62 | 7.42 | > 5000 | > 317000 | < 3.72 | > 8 |  |  |  |  |  |  | inactive
21 | COc1ccc(C2=NCCN2)cc1-c1cn(-c2ccc(C3=NCCN3)cc2)nn1.Cl.Cl | Toxic | 26 days | 8.00 | < 4.00 | 7.68 | > 8950 | > 18800 | < 3.73 |  |  |  |  |  |  |  | 
22 | COc1ccc(C(=N)N)cc1-c1cn(-c2ccc(C(=N)N)cc2)nn1.Cl.Cl |  | 15.5 days | 8.15 | 5.37 | 8.10 | > 24800 | > 28300 | < 3.70 | > 46 |  |  |  |  |  |  | 
23 | Cl.Cl.N=C(N)c1cccc(-n2cc(-c3ccc(C(=N)N)cc3O)nn2)c1 |  | 39 days | 8.15 | 5.10 | 8.10 | > 26200 | > 30000 | < 3.68 | > 26 |  |  |  |  |  |  | 
24 | COc1ccc(C2=NCCN2)cc1-c1cn(-c2cccc(C3=NCCN3)c2)nn1.Cl.Cl | Non-toxic |  | 7.85 | 5.31 | 8.22 | > 29300 | > 12600 | < 3.75 | > 36 |  | 12 days |  | 14 days |  | Toxic | 
